Apaf1 activ: activators of human Apaf-1 apoptosome. AID 489031. 330,000 tested, 0.31% active. Apaf-1 apoptosome caspase-3 activation, DEVD-Rh110 fluorescence; active compounds read low. activity change, negative = activation, % at 20 µM;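 active means activity change at or below -40% at 20 µM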
Target sequence (O14727 whole entry, looked up): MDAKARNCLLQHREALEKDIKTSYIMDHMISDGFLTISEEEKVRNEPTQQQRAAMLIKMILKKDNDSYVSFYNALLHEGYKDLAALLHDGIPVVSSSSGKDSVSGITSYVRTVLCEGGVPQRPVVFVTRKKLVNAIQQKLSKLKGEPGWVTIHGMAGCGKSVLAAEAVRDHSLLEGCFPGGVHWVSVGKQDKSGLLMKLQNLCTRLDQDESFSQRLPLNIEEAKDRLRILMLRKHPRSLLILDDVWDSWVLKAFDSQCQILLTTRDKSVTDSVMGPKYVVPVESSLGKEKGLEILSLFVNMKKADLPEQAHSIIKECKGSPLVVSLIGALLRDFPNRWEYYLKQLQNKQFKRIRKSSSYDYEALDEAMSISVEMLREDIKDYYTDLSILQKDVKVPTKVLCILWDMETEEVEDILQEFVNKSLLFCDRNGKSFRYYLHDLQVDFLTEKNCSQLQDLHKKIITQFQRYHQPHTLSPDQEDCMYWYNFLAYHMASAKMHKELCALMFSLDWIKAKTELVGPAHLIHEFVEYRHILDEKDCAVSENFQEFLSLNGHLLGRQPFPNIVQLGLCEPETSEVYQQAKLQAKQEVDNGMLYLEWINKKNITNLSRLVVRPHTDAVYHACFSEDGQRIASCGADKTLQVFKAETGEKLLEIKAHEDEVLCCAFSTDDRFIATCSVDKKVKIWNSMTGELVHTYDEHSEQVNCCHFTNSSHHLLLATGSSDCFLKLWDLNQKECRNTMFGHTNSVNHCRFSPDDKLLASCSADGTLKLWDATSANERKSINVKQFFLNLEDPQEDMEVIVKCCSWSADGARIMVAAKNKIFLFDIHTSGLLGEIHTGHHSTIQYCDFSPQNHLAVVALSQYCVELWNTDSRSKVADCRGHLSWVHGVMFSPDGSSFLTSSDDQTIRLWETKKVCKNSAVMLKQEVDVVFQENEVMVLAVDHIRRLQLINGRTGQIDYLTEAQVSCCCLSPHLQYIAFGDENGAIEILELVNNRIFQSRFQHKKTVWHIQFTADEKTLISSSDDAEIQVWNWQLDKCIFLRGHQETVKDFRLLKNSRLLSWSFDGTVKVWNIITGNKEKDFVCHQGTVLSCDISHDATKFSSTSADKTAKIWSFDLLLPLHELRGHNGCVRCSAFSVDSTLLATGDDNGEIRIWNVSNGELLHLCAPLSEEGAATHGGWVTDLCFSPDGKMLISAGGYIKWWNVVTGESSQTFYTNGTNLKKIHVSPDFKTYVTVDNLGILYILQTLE
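Assay system – biochemical Apaf-1 apoptosome reconstitution · Medium – 20 mM HEPES buffer, pH 7.5, containing CHAPS and BSA · Incubation – 30 min preincubation, 50 min reaction, room temperature · Measured by – Caspase-3-released Rh110 fluorescence, 540 nm emission, 480 nm excitation · Read-out – Caspase-3 cleavage activity downstream of Apaf-1 activation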
* hit, by the source's call. Only a sample is shown.

SMILES | Apaf1 activ
COc1ccc2c(c1)CC/C(=C\Nc1ccc3c(c1)OCO3)C2=O | 78
CCCCCCCCCCCCCCCC(O)C(N)CO (stereo not given) | 80
Cc1ccc(/C=N/NC(=O)C(C)NC(=O)c2ccccc2)cc1 (stereo not given) | 41
COc1ccc(NC(=O)CN2C(=O)S/C(=C/c3cccn3-c3ccc(C(=O)O)cc3)C2=O)cc1 | -240*
Oc1ccc(/C=N/N2CCCCC2)c(O)c1O | 70
Cc1ccc(SC2=C(Sc3ccc(C)cc3)C(=O)c3ccccc3C2=O)cc1 | 64
O=C(Cc1ccc(Br)cc1)Nc1ccccc1N1CCCC1 | -66*
CCc1ccc(OCC(O)CN2CCC(CN3C(=O)c4cccc5cccc(c45)C3=O)CC2)cc1 (stereo not given) | 42
C#CCOCCOCCOCCNc1nc(N2CCN(C(=O)CCCCCCCCCCNC(=O)[C@H](CCCCN)n3cc(CCO)nn3)CC2)nc(N2CCN(C(=O)CCCCCCCCCCNC(=O)[C@H](CCCCN)n3cc(CCCC(=O)O)nn3)CC2)n1 | 59
CCCCn1c(NC(C)=O)c(C#N)c2nc3ccccc3nc21 | 84
Cc1ccc(NC(=O)CN2C(=O)S/C(=C/c3ccc(-c4cc(C(=O)O)ccc4C)o3)C2=O)cc1C | 42
CN1CCN(CC(=O)N2CCn3c4c(c5cc(C6CCCCC6)ccc53)CCCC42)CC1 (stereo not given) | 58
O=C(CC1Nc2cccc3cccc(c23)NC1=O)Nc1ccc(F)cc1 (stereo not given) | 96
C=CCOc1c(Cl)cc(CNc2ccc(N(C)C)cc2)cc1OC | 64
O=C(Nc1ccc2c(c1)OCO2)[C@@H]1[C@@H]2C(=O)N(C3CCCCC3)C(=O)[C@@H]2C2c3ccccc3C=CN21 (stereo not given in full) | 42
CC/C(=C(/CC)c1ccc(O)cc1)c1ccc(O)cc1 | -151*
c1ccc(CC2CCN(c3nc4ccccc4n4nnnc34)CC2)cc1 | 58
CCOC(=O)C1=C(COC(=O)c2ccc([N+](=O)[O-])s2)NC(=O)NC1C (stereo not given) | 46
O=C(NCCc1c[nH]c2ccccc12)OCCSS(=O)(=O)O | -93*
COc1ccc(C2(c3ccc(OC)cc3)NC(=O)N(CC(=O)N(C)C)C2=O)cc1 | -131*
Cc1ccc(C(=O)NC(C)c2nc3ccccc3n2CC(=O)Nc2c(C)cc(C)cc2C)cc1 (stereo not given) | -100*
CC/C(=N/Nc1cccc(C)c1)c1cnnc(SC)n1 | 63
CSc1ccc(CN(C)C(=O)CSCC(=O)Nc2cc(C)on2)cc1 | 48
CCCCn1c2ccccc2c2nnc(SCC(=O)NC3=NN=C(c4ccccc4)CS3)nc21 | -69*
CCOCCCNC1=C(Cl)C(=O)c2ccccc2C1=O | 48
SMILES | Apaf1 activ
O=C(Nc1ccnn1C1CCN(C/C=C/c2ccccc2)CC1)c1ccccc1Cl | -61*
C#CCOCCOCCOCCNc1nc(N2CCN(C(=O)Cn3cc(CCCCN)nn3)CC2)nc(N2CCN(C(=O)[C@H](CCCCN)n3cc(CCCC)nn3)CC2)n1 | 41
COc1ccc(-c2c(C#Cc3ccc(N(C)C)cc3)c3ccccc3n2C)cc1 | 57
NC(=O)OCC(COC(N)=O)c1ccccc1 | -6
C[C@@H]1CN([C@H](C)CO)C(=O)Cc2cc(NS(=O)(=O)c3ccc(Cl)cc3)ccc2O[C@H]1CN(C)Cc1ccc(C(F)(F)F)cc1 | 41
O=C(CCS(=O)(=O)c1ccc(Br)cc1)Nc1cc(F)ccc1F | -129*
NC1=NC[C@H](Cc2ccccc2)N1CCc1cc(C(F)(F)F)cc(C(F)(F)F)c1 | 54
Cc1ccc(C)c(NC(=O)/C(C#N)=C/c2ccc(Sc3nncn3C)c([N+](=O)[O-])c2)c1 | -217*
CCn1cc(CN2CCC(n3nccc3NC(=O)c3cccc(F)c3)CC2)cn1 | -302*
CC1=NN(c2ccc(N)cc2)C(=O)C1 | 53
CCOc1ccc(NC(=O)CCS(=O)(=O)c2ccc(Br)cc2)cc1 | -109*
CCCC(=Nc1ccc(N)cc1)C1=C(O)C(C(=O)OC)C(C)(C)CC1=O (stereo not given) | 67
Oc1ccc(C=Nc2cccc3ncccc23)c(O)c1 | 87
O=C(NCC(c1ccco1)N1CCCC1)c1cccc(S(=O)(=O)Nc2ccc(Br)cc2)c1 (stereo not given) | 59
CC(NC(=O)C1CCN(C(=O)c2cccs2)CC1)c1ccc(S(N)(=O)=O)cc1 (stereo not given) | 62
COc1cc(NC(C)CCCN)c2ncccc2c1Oc1ccccc1 (stereo not given) | 70
C#CCOCCOCCOCCNc1nc(N2CCN(C(=O)CCCCCCCCCCNC(=O)Cn3cc(CCCCCN)nn3)CC2)nc(N2CCN(C(=O)CCCCCCCCCCNC(=O)[C@@H](CCSC)n3cc(CCO)nn3)CC2)n1 | 72
O=C(c1cccs1)[C@@H]1[C@@H]2C(=O)N(Cc3ccc4c(c3)OCO4)C(=O)[C@@H]2C2c3ccccc3C=CN21 (stereo not given in full) | 82
COCCNC(=O)CN1C(=O)NC2(CCOc3ccccc32)C1=O (stereo not given) | 46
N#C/C(=C/c1ccc(OCc2ccc(C(=O)O)cc2)c(Br)c1)c1cccc(F)c1 | -335*
O=C1CCNc2cc3ccccc3cc21 | 62
O=C(NC(=S)Nc1ccc(CN2CCCCC2)cc1)c1cccc(OCc2ccccc2)c1 | 43
